Measurements from ChEMBL document CHEMBL3244215, “Fluorinated pyrimidine nucleosides. 3. Synthesis and antitumor activity of a series of 5'-deoxy-5-fluoropyrimidine nucleosides” (J Med Chem, 1979).
Activity calls are given as the source filed them. No cut-off for these calls is given here.

How the values were obtained:
Mus musculus [1] = experiment: Toxicity in mouse in po dosed CD1 mouse assessed as leukopenia administered once daily starting shortly post implantation continued for 8 days relative to vehicle-treated control; assay type: organism-based; conditions: in vivo, 192 h
Mus musculus [2] = experiment: Toxicity in mouse in po dosed CD1 mouse assessed as change in body weight administered once daily starting shortly post implantation continued for 8 days relative to vehicle-treated control; assay type: organism-based; conditions: in vivo, 192 h
Sarcoma-180 [3] = experiment: Antitumor activity against mouse Sarcoma 180 cells allografted in CD1 mouse at 200 mg/kg, ip qd administered shortly post implantation continued for 8 days relative to vehicle-treated control; assay type: functional, organism-based; set-up: dose 200 mg/kg
How it was run: (§1)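 Compounds dissolved or suspended in H2O, given ip as 1.0 mL shortly after tumor implantation, then daily to eight doses in total. Mice killed 8 days after implantation; tumors excised and weighed. Mean tumor weight of treated mice (T) compared with that of H2O-treated controls (C), expressed as C/T index.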

Sarcoma-180 [4] = experiment: Antitumor activity against mouse Sarcoma 180 cells allografted in CD1 mouse at 100 mg/kg, ip qd administered shortly post implantation continued for 8 days relative to vehicle-treated control; assay type: functional, organism-based; set-up: dose 100 mg/kg; how it was run: as §1
Sarcoma-180 [5] = experiment: Antitumor activity against mouse Sarcoma 180 cells allografted in CD1 mouse at 40 mg/kg, ip qd administered shortly post implantation continued for 8 days relative to vehicle-treated control; assay type: functional, organism-based; set-up: dose 40 mg/kg; how it was run: as §1
Sarcoma-180 [6] = experiment: Antitumor activity against mouse Sarcoma 180 cells allografted in CD1 mouse at 20 mg/kg, ip qd administered shortly post implantation continued for 8 days relative to vehicle-treated control; assay type: functional, organism-based; set-up: dose 20 mg/kg; how it was run: as §1
Sarcoma-180 [7] = experiment: Antitumor activity against mouse Sarcoma 180 cells allografted in CD1 mouse at 50 mg/kg, ip qd administered shortly post implantation continued for 8 days relative to vehicle-treated control; assay type: functional, organism-based; set-up: dose 50 mg/kg; how it was run: as §1
Sarcoma-180 [8] = experiment: Antitumor activity against mouse Sarcoma 180 cells allografted in CD1 mouse at 25 mg/kg, ip qd administered shortly post implantation continued for 8 days relative to vehicle-treated control; assay type: functional, organism-based; set-up: dose 25 mg/kg; how it was run: as §1
Sarcoma-180 [9] = experiment: Antitumor activity against mouse Sarcoma 180 cells allografted in CD1 mouse at 12.5 mg/kg, ip qd administered shortly post implantation continued for 8 days relative to vehicle-treated control; assay type: functional, organism-based; set-up: dose 12.5 mg/kg; how it was run: as §1
Sarcoma-180 [10] = experiment: Antitumor activity against mouse Sarcoma 180 cells allografted in CD1 mouse at 3.12 to 800 mg/kg, ip qd administered shortly post implantation for 8 days relative to vehicle-treated control; assay type: functional, organism-based

Structure (SMILES) | Activity (Sarcoma-180 [3]) | Activity (Sarcoma-180 [4]) | other results
O=c1[nH]c(=O)n([C@H]2C[C@H](O)[C@@H](CO)O2)cc1F [FLOXURIDINE] |  |  | Activity (Mus musculus [1]): Toxic; Activity (Mus musculus [2]): Toxic
C[C@H]1O[C@@H](n2ccc(N)nc2=O)[C@H](O)[C@@H]1O | inactive |  | 
C[C@H]1O[C@@H](n2cc(F)c(N)nc2=O)[C@H]2O[C@H]21 | inactive |  | 
C[C@@H]1O[C@@H](n2cc(F)c(=O)[nH]c2=O)[C@H](O)[C@@H]1O |  | inactive | 
C[C@H]1O[C@@H]2[C@@H](Oc3nc(N)c(F)c[n+]32)[C@@H]1O | Active | Active | Activity (Sarcoma-180 [5]): Active; Activity (Sarcoma-180 [6]): inactive
C[C@H]1O[C@@H](n2ccc(=O)[nH]c2=O)[C@H](O)[C@@H]1O | inactive |  | 
C[C@H]1O[C@@H](n2cc(F)c(=O)[nH]c2=O)[C@@H](O)[C@H]1O |  | inactive | 
C[C@H]1O[C@@H](n2cc(F)c(=O)[nH]c2=O)[C@H](O)[C@@H]1O [DOXIFLURIDINE] | Active | Active | Activity (Sarcoma-180 [7]): Active; Activity (Sarcoma-180 [8]): Active; Activity (Sarcoma-180 [9]): inactive; Activity (Sarcoma-180 [10]): Active; Activity (Mus musculus [1]): Toxic; Activity (Mus musculus [2]): Toxic
C[C@H]1O[C@@H](n2cc(F)c(=O)[nH]c2=O)[C@@H](O)[C@@H]1O |  | inactive | 
C[C@H]1O[C@@H](n2cc(F)c(N)nc2=O)[C@@H](O)[C@@H]1O |  | inactive | 
C[C@H]1O[C@@H]2[C@@H](Oc3nc(=O)c(F)cn32)[C@@H]1O | inactive |  | 
C=C1O[C@@H](n2cc(F)c(=O)[nH]c2=O)[C@H](O)[C@@H]1O |  | inactive | 
C[C@H]1O[C@@H](n2cc(F)c(N)nc2=O)[C@H](O)[C@@H]1O | Active | Active | Activity (Sarcoma-180 [7]): Active; Activity (Sarcoma-180 [8]): Active; Activity (Sarcoma-180 [9]): inactive
C[C@H]1O[C@@H](n2cc(F)c(=O)[nH]c2=O)[C@@H]2OC(C)(C)O[C@@H]21 | inactive |  | 
